The target of data set [1] is Human immunodeficiency virus type 1 integrase (Human immunodeficiency virus 1, UniProt Q7ZJM1). The data set can be described thus: Inhibition of HIV1 integrase strand transfer activity using pre-incubation and wash with Mg2+ cofactor by ELISA based microtiter plate integration assay. The method, boiled down:
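Preformed IN–substrate DNA complex on microtiter plate, unbound IN washed out; compound preincubated with complex 30 min at 30 °C in 30 mM MOPS pH 7.2, 10 mM DTT, 5% glycerol, 100 μg/mL BSA; Mg2+ 15 mM throughout; strand transfer started with digoxigenin-labeled target DNA, products quantified by anti-Dig ELISA; mean ± sd of three independent experiments.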
For orientation: In an ELISA, binding on a coated surface is turned into a signal by an enzyme label.

For data set [2], the system named is Human immunodeficiency virus 1. Description: Inhibition of wild type HIV1 3B infected in human MT4 cells using cells pre-incubated with compound for 1 hr measured 4 days post viral infection by MTT assay. It is filed as functional, organism-based. The settings on record: Human immunodeficiency virus 1, 3B. The method, boiled down:
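MT-4 cells (2.5 × 10^4/well, RPMI 1640 + 10% FBS) exposed to compound dilutions 1 h, then infected with HIV-1 IIIB (MOI 0.001 or TCID50 4 to 10); after 4 days viability read by MTT absorbance at 560/690 nm; mean ± sd of three independent experiments.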
On the technique in general: Tetrazolium dyes change colour on reduction, which living cells bring about.

Data set [3] is described as follows: Cytotoxicity against human MT4 cells incubated for 4 days by MTT assay. It is filed as cell-based. The method, boiled down:
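Uninfected MT-4 cells, 2.5 × 10^4/well, cultured with graded compound concentrations for 4 days; growth inhibition measured by MTT absorbance at 560 and 690 nm.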

Data set [4] concerns Human immunodeficiency virus 1. The data set can be described thus: Resistance index, ratio of IC50 for HIV1 3B containing integrase N155H mutant to IC50 for wild type HIV1 3B. Type of data set: functional. In short, it runs like this: (§1)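 Integrase mutations introduced into pNL432 molecular clone; plasmids transfected into 293T cells, supernatants harvested after 2 days and stored at −80 °C. Mutant and wild-type viruses tested in HeLa-CD4 cells carrying HIV-1 LTR-driven β-galactosidase reporter. Fold change is mutant IC50 over wild-type IC50.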

In data set [5] the test system is Human immunodeficiency virus 1. Description: Resistance index, ratio of IC50 for HIV1 3B containing integrase Y143R mutant to IC50 for wild type HIV1 3B. It is filed as functional. In short, it runs like this: as §1
Data set [6] relates to Human immunodeficiency virus 1. The data set can be described thus: Inhibition of wild type HIV1 3B infected in human MT4 cells using cells pre-incubated with compound for 1 hr measured 4 days post viral infection in presence of 20 mg/ml HSA by MTT assay. It is filed as functional, organism-based. The settings on record: Human immunodeficiency virus 1, 3B.
The subject of data set [7] is Human immunodeficiency virus 1. The data set can be described thus: Potency shift, ratio of IC50 for wild type HIV1 3B infected in human MT4 cells in presence of 20 mg/ml HSA to IC50 for wild type HIV1 3B infected in human MT4 cells in absence of HSA. It is filed as functional. The method, boiled down:
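MT-4 cells (2.5 × 10^4/well) preincubated 1 h with graded compound, then infected with HIV-1 IIIB (MOI 0.001 or TCID50 4 to 10), with or without human serum albumin 20 mg/mL; after 4 days viability read by MTT absorbance at 560/690 nm. Fold-shift = IC50 with HSA over IC50 without.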

Data set [8] can be described thus: Total clearance in fed rat at 1 mg/kg, iv measured up to 24 hrs. Type of data set: ADME, organism-based. Further details: dose 1 mg/kg, route intravenous; call rule not given here. The settings on record: in vivo. The method, boiled down: (§2)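 Intravenous 1 mg/kg, fed conditions; vehicle DMA/PEG/saline (1:4:5) for rats, 50 mM N-methylglucamine in 3% mannitol for dogs and monkeys; rat blood via jugular cannula; plasma collected up to 24 h, centrifuged 16000g 3 min, held at −20 °C; noncompartmental analysis.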

A short description of data set [9]: Terminal half life in fed rat at 1 mg/kg, iv measured up to 24 hrs. Type of data set: ADME, organism-based. More on the design: dose 1 mg/kg, route intravenous. To be noted: in vivo, read-out: beta t1/2 (converted). The method, boiled down: as §2
Data set [10] in a line: AUC (0 to infinity) in fed rat at 5 mg/kg, po measured up to 24 hrs. Type of data set: ADME, organism-based. Further details: time infinity, dose 5 mg/kg, route oral. To be noted: plasma.
Data set [11] can be described thus: Half life in fed rat at 5 mg/kg, po measured up to 24 hrs. More on the design: dose 5 mg/kg, route oral. It is filed as ADME, organism-based. The settings on record: in vivo.
Data set [12] can be described thus: Volume of distribution at steady state in fed rat at 1 mg/kg, iv measured up to 24 hrs. Type of data set: ADME, organism-based. More on the design: dose 1 mg/kg, route intravenous. To be noted: in vivo, read-out: Vdss. The method, boiled down: as §2
Data set [13] in a line: Oral bioavailability in fed rat at 5 mg/kg measured up to 24 hrs. To be noted: in vivo. It is filed as ADME, organism-based.
Data set [14] is described as follows: Plasma concentration in fed rat at 5 mg/kg, po measured at 24 hrs. Further details: dose 5 mg/kg, route oral. It is filed as ADME, organism-based.
Data set [15] is described as follows: Ratio of Plasma concentration in fed rat at 5 mg/kg, po measured at 24 hrs to IC50 for wild type HIV1 3B infected in human MT4 cells in presence of 20 mg/ml HSA.
Data set [16] in a line: Total clearance in fed beagle dog at 1 mg/kg, iv measured up to 24 hrs. Type of data set: ADME, organism-based, Canis lupus familiaris. To be noted: in vivo. Further details: dose 1 mg/kg, route intravenous. The method, boiled down: as §2
The nature of data set [17]: Terminal half life in fed beagle dog at 1 mg/kg, iv measured up to 24 hrs. It is filed as ADME, organism-based, Canis lupus familiaris. More on the design: dose 1 mg/kg, route intravenous. The settings on record: in vivo, read-out: beta t1/2 (converted). The method, boiled down: as §2
Data set [18] is described as follows: Volume of distribution at steady state in fed beagle dog at 1 mg/kg, iv measured up to 24 hrs. The settings on record: in vivo, read-out: Vdss. Type of data set: ADME, organism-based, Canis lupus familiaris. Further details: dose 1 mg/kg, route intravenous. The method, boiled down:
as §2

The nature of data set [19]: Oral bioavailability in fed beagle dog at 5 mg/kg measured up to 24 hrs. It is filed as ADME, organism-based, Canis lupus familiaris. To be noted: in vivo.
Data set [20] is described as follows: Total clearance in fed cynomolgus monkey at 1 mg/kg, iv measured up to 24 hrs. Type of data set: ADME, organism-based, Macaca fascicularis. Further details: dose 1 mg/kg, route intravenous. To be noted: in vivo. The method, boiled down: as §2
Data set [21] can be described thus: Terminal half life in fed cynomolgus monkey at 1 mg/kg, iv measured up to 24 hrs. Type of data set: ADME, organism-based, Macaca fascicularis. Further details: dose 1 mg/kg, route intravenous. To be noted: in vivo, read-out: beta t1/2 (converted). In short, it runs like this:
as §2

Data set [22] in a line: Volume of distribution at steady state in fed cynomolgus monkey at 1 mg/kg, iv measured up to 24 hrs. Type of data set: ADME, organism-based, Macaca fascicularis. More on the design: dose 1 mg/kg, route intravenous. To be noted: in vivo, read-out: Vdss. In short, it runs like this:
as §2

A short description of data set [23]: Oral bioavailability in fed cynomolgus monkey at 5 mg/kg measured up to 24 hrs. Type of data set: ADME, organism-based, Macaca fascicularis. The settings on record: in vivo.
A short description of data set [24]: Ratio of Plasma concentration in fed beagle dog at 5 mg/kg, po measured at 24 hrs to IC50 for wild type HIV1 3B infected in human MT4 cells in presence of 20 mg/ml HSA.
Data set [25] can be described thus: Ratio of Plasma concentration in fed cynomolgus monkey at 5 mg/kg, po measured at 24 hrs to IC50 for wild type HIV1 3B infected in human MT4 cells in presence of 20 mg/ml HSA.
Data set [26] can be described thus: Inhibition of CYP450. It is filed as ADME.
Data set [27] relates to Human immunodeficiency virus 1. The data set can be described thus: Resistance index, ratio of IC50 for HIV1 3B containing integrase Q148K mutant to IC50 for wild type HIV1 3B.

Bounds are passed on as bounds.

Human immunodeficiency virus type 1 integrase, sequence (Q7ZJM1 whole entry): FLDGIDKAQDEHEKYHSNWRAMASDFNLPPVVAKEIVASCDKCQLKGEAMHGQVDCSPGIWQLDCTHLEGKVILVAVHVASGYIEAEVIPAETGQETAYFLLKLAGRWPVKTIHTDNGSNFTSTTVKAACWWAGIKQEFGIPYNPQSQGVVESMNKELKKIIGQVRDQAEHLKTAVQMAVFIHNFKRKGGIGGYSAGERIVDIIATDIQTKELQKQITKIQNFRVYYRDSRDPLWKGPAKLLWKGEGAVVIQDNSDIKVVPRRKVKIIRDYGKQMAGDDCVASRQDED

One may read the IC50 as the concentration that inhibits the measured activity by half. One may read the CC50 as the concentration giving 50% cytotoxicity. Take `O=C(NCCO)c1[nH]cc(C(=O)NCc2ccc(F)cc2)c(=O)c1O`: the IC50 in [1] worked out at 300 nM; in [2] it was 5500 nM. In data set [3], the 50% cytotoxic concentration (CC50) at 96 h was greater than 200000 nM.

In the case of `COCCNC(=O)c1[nH]cc(C(=O)NCc2ccc(F)cc2)c(=O)c1O`, the IC50 in [1] came out at 130 nM; in [2], 110 nM. Besides, the 50% cytotoxic concentration (CC50) at 96 h in data set [3] is 16000 nM.

Take `NC(=O)c1[nH]cc(C(=O)NCc2ccc(F)cc2)c(=O)c1O`: the IC50 in [1] was 380 nM; in [2], 5500 nM. This molecule also returned a CC50 at 96 h in [3] of 40000 nM.

As a reminder, the clearance is the volume of plasma or blood freed of the substance per unit of time. What is called AUC(0-inf) is the area under the concentration-time curve extrapolated to infinity. By bioavailability is commonly meant dose-corrected exposure relative to a reference, in per cent. In the case of `COC(=O)c1[nH]cc(C(=O)NCc2ccc(F)cc2)c(=O)c1O`, the IC50 in [1] was found to be 18 nM; in data set [2], 10 nM; in [6], 120 nM. Moreover, in data set [3], it took 19000 nM to reach half-maximal cytotoxicity (CC50 at 96 h). Besides, the “Ratio IC50” value in [4] came to 21; in [5] it was 1.5; in [7], 12; in data set [27], 200. For the same molecule, the results for the clearance in data set [8], in data set [16] and in [20] were 1.2 mL/min/kg, 0.84 mL/min/kg and 2.4 mL/min/kg, respectively. Further, the half-life in data set [9] is 4.7 h; in data set [11], 4.2 h; in data set [17], 3.8 h; in data set [21] it was 5.3 h. Besides, in [10], the AUC(0-inf) came to 41200 ng·h/mL. Besides, the Vd was 0.2 L/kg in data set [12], 0.14 L/kg in [18] and 0.3 L/kg in [22]. Further, the bioavailability in [13] stood at 53%; in data set [19], 46%; in data set [23] it was 22%. The same molecule gave a concentration at 24 h in data set [14] of 130 ng/mL. In addition, the Ratio was 3.4 in data set [15], 6 in [24] and 1.6 in data set [25]. For the same molecule, the “inhibition (INH)” value in [26] is “Not Active”.

In the case of `CN(C)C(=O)c1[nH]cc(C(=O)NCc2ccc(F)cc2)c(=O)c1O`, the IC50 is 540 nM in [1] and 1600 nM in data set [2]. For the same molecule, in data set [3], the CC50 at 96 h was 5100 nM.

Consider `CNC(=O)c1[nH]cc(C(=O)NCc2ccc(F)cc2)c(=O)c1O`, for which the half-maximal inhibitory concentration (IC50) in data set [1] was determined as 1300 nM; in [2] it was 120 nM. In data set [3], the CC50 at 96 h turned out to be 8500 nM.

`Cc1nnc(C(=O)NC(C)(C)c2nc(C(=O)NCc3ccc(F)cc3)c(O)c(=O)n2C)o1` [RALTEGRAVIR]: the 50% inhibitory concentration (IC50) in data set [2] came out at 6.2 nM; in data set [6], 29 nM.

For the molecule `COc1cc2c(cc1Cc1cccc(Cl)c1F)c(=O)c(C(=O)O)cn2[C@H](CO)C(C)C` [ELVITEGRAVIR], the figures for the IC50 in data set [2] and in [6] were 1.3 nM and 29 nM, respectively.

`O=C(O)c1[nH]cc(C(=O)NCc2ccc(F)cc2)c(=O)c1O`: the IC50 in [1] turned out to be 10 nM; in data set [2], 1400 nM. Moreover, the half-maximal cytotoxic concentration (CC50) at 96 h in [3] was greater than 200000 nM.

(Values after ChEMBL document CHEMBL2169855, “Carbamoyl pyridone HIV-1 integrase inhibitors. 1. Molecular design and establishment of an advanced two-metal binding pharmacophore” (J Med Chem, 2012).)
